Measurements as given in ChEMBL document CHEMBL1152792, “Synthesis and anticonvulsant activity of amino acid-derived sulfamides” (J Med Chem, 2009).
Active and inactive are the calls of the source. No cut-off for these calls is given here.

test system: Mus musculus; assay: Anticonvulsant activity in albino mouse at 30 mg/kg, ip after 0.5 hrs by MES test; assay type: functional, organism-based; design: dose 30 mg/kg; conditions: not given
Summary of the method: (§1)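 NIH Anticonvulsant Drug Development (ADD) program phase I screen in adult male albino mice (18–23 g). Compound given ip in 30% PEG 400 and 10% water at 0.01 mL/g body weight. Seizures were induced electrically (MES) or chemically (PTZ), and animals were tested 0.5 and 4 h after dosing. Result scored as protected/tested animals.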

Compound | Activity
COC(=O)CNS(=O)(=O)N(Cc1ccccc1)C(=O)OC(C)(C)C | inactive
COC(=O)CCNS(=O)(=O)NCc1ccccc1 | inactive
COC(=O)[C@H](C)NS(=O)(=O)N[C@@H](C)C(=O)OC | inactive
COC(=O)CCNS(=O)(=O)NCCC(=O)OC | inactive
COC(=O)CNS(=O)(=O)NC(=O)OC(C)(C)C | inactive
COC(=O)CNS(=O)(=O)NCc1ccccc1 | inactive

test system: Mus musculus; assay: Anticonvulsant activity in albino mouse at 100 mg/kg, ip after 0.5 hrs by MES test; assay type: functional, organism-based; design: dose 100 mg/kg; conditions: not given; summary of the method: as §1

Compound | Activity
COC(=O)CNS(=O)(=O)N(Cc1ccccc1)C(=O)OC(C)(C)C | inactive
COC(=O)[C@H](C)NS(=O)(=O)N[C@@H](C)C(=O)OC | inactive
COC(=O)CNS(=O)(=O)NC(=O)OC(C)(C)C | inactive
COC(=O)CNS(=O)(=O)NCc1ccccc1 | inactive

test system: Mus musculus; assay: Anticonvulsant activity in albino mouse at 300 mg/kg, ip after 0.5 hrs by MES test; assay type: functional, organism-based; design: dose 300 mg/kg; conditions: not given; summary of the method: as §1

Compound | Activity
COC(=O)CNS(=O)(=O)N(Cc1ccccc1)C(=O)OC(C)(C)C | inactive
COC(=O)[C@H](C)NS(=O)(=O)N[C@@H](C)C(=O)OC | inactive
COC(=O)CNS(=O)(=O)NC(=O)OC(C)(C)C | inactive
COC(=O)CNS(=O)(=O)NCc1ccccc1 | inactive

test system: Mus musculus; assay: Anticonvulsant activity in albino mouse at 30 mg/kg, ip after 4 hrs by MES test; assay type: functional, organism-based; design: dose 30 mg/kg; conditions: not given; summary of the method: as §1

Compound | Activity
COC(=O)CNS(=O)(=O)N(Cc1ccccc1)C(=O)OC(C)(C)C | inactive
COC(=O)CCNS(=O)(=O)NCc1ccccc1 | inactive
COC(=O)[C@H](C)NS(=O)(=O)N[C@@H](C)C(=O)OC | inactive
COC(=O)CCNS(=O)(=O)NCCC(=O)OC | inactive
COC(=O)CNS(=O)(=O)NC(=O)OC(C)(C)C | inactive
COC(=O)CNS(=O)(=O)NCc1ccccc1 | inactive

test system: Mus musculus; assay: Anticonvulsant activity in albino mouse at 100 mg/kg, ip after 4 hrs by MES test; assay type: functional, organism-based; design: dose 100 mg/kg; conditions: not given; summary of the method: as §1

Compound | Activity
COC(=O)CNS(=O)(=O)N(Cc1ccccc1)C(=O)OC(C)(C)C | inactive
COC(=O)CCNS(=O)(=O)NCc1ccccc1 | inactive
COC(=O)[C@H](C)NS(=O)(=O)N[C@@H](C)C(=O)OC | inactive
COC(=O)CCNS(=O)(=O)NCCC(=O)OC | inactive
COC(=O)CNS(=O)(=O)NC(=O)OC(C)(C)C | inactive
COC(=O)CNS(=O)(=O)NCc1ccccc1 | inactive

test system: Mus musculus; assay: Anticonvulsant activity in albino mouse at 300 mg/kg, ip after 4 hrs by MES test; assay type: functional, organism-based; design: dose 300 mg/kg; conditions: not given; summary of the method: as §1

Compound | Activity
COC(=O)CNS(=O)(=O)N(Cc1ccccc1)C(=O)OC(C)(C)C | inactive
COC(=O)CCNS(=O)(=O)NCc1ccccc1 | inactive
COC(=O)[C@H](C)NS(=O)(=O)N[C@@H](C)C(=O)OC | inactive
COC(=O)CCNS(=O)(=O)NCCC(=O)OC | inactive
COC(=O)CNS(=O)(=O)NC(=O)OC(C)(C)C | inactive
COC(=O)CNS(=O)(=O)NCc1ccccc1 | inactive

test system: Mus musculus; assay: Anticonvulsant activity in albino mouse at 30 mg/kg, ip after 0.5 hrs by PTZ test; assay type: functional, organism-based; design: dose 30 mg/kg; conditions: not given; summary of the method: as §1

Compound | Activity
COC(=O)CNS(=O)(=O)N(Cc1ccccc1)C(=O)OC(C)(C)C | inactive
COC(=O)CCNS(=O)(=O)NCc1ccccc1 | inactive
COC(=O)[C@H](C)NS(=O)(=O)N[C@@H](C)C(=O)OC | inactive
COC(=O)CCNS(=O)(=O)NCCC(=O)OC | inactive
COC(=O)CNS(=O)(=O)NC(=O)OC(C)(C)C | inactive
COC(=O)CNS(=O)(=O)NCc1ccccc1 | inactive

test system: Mus musculus; assay: Anticonvulsant activity in albino mouse at 100 mg/kg, ip after 0.5 hrs by PTZ test; assay type: functional, organism-based; design: dose 100 mg/kg; conditions: not given; summary of the method: as §1

Compound | Activity
COC(=O)CNS(=O)(=O)N(Cc1ccccc1)C(=O)OC(C)(C)C | inactive
COC(=O)CCNS(=O)(=O)NCc1ccccc1 | inactive
COC(=O)[C@H](C)NS(=O)(=O)N[C@@H](C)C(=O)OC | inactive
COC(=O)CCNS(=O)(=O)NCCC(=O)OC | inactive
COC(=O)CNS(=O)(=O)NC(=O)OC(C)(C)C | inactive
COC(=O)CNS(=O)(=O)NCc1ccccc1 | inactive

test system: Mus musculus; assay: Anticonvulsant activity in albino mouse at 300 mg/kg, ip after 0.5 hrs by PTZ test; assay type: functional, organism-based; design: dose 300 mg/kg; conditions: not given; summary of the method: as §1

Compound | Activity
COC(=O)CNS(=O)(=O)N(Cc1ccccc1)C(=O)OC(C)(C)C | inactive
COC(=O)CCNS(=O)(=O)NCc1ccccc1 | inactive
COC(=O)[C@H](C)NS(=O)(=O)N[C@@H](C)C(=O)OC | inactive
COC(=O)CCNS(=O)(=O)NCCC(=O)OC | inactive
COC(=O)CNS(=O)(=O)NC(=O)OC(C)(C)C | inactive
COC(=O)CNS(=O)(=O)NCc1ccccc1 | inactive

test system: Mus musculus; assay: Anticonvulsant activity in albino mouse at 30 mg/kg, ip after 4 hrs by PTZ test; assay type: functional, organism-based; design: dose 30 mg/kg; conditions: not given; summary of the method: as §1

Compound | Activity
COC(=O)CNS(=O)(=O)N(Cc1ccccc1)C(=O)OC(C)(C)C | inactive
COC(=O)[C@H](C)NS(=O)(=O)N[C@@H](C)C(=O)OC | inactive
COC(=O)CCNS(=O)(=O)NCCC(=O)OC | inactive
COC(=O)CNS(=O)(=O)NC(=O)OC(C)(C)C | inactive
COC(=O)CNS(=O)(=O)NCc1ccccc1 | inactive

test system: Mus musculus; assay: Anticonvulsant activity in albino mouse at 100 mg/kg, ip after 4 hrs by PTZ test; assay type: functional, organism-based; design: dose 100 mg/kg; conditions: not given; summary of the method: as §1

Compound | Activity
COC(=O)CNS(=O)(=O)N(Cc1ccccc1)C(=O)OC(C)(C)C | inactive
COC(=O)CCNS(=O)(=O)NCc1ccccc1 | inactive
COC(=O)[C@H](C)NS(=O)(=O)N[C@@H](C)C(=O)OC | inactive
COC(=O)CCNS(=O)(=O)NCCC(=O)OC | inactive
COC(=O)CNS(=O)(=O)NC(=O)OC(C)(C)C | inactive
COC(=O)CNS(=O)(=O)NCc1ccccc1 | inactive

test system: Mus musculus; assay: Anticonvulsant activity in albino mouse at 300 mg/kg, ip after 4 hrs by PTZ test; assay type: functional, organism-based; design: dose 300 mg/kg; conditions: not given; summary of the method: as §1

Compound | Activity
COC(=O)CNS(=O)(=O)N(Cc1ccccc1)C(=O)OC(C)(C)C | inactive
COC(=O)CCNS(=O)(=O)NCc1ccccc1 | inactive
COC(=O)[C@H](C)NS(=O)(=O)N[C@@H](C)C(=O)OC | inactive
COC(=O)CCNS(=O)(=O)NCCC(=O)OC | inactive
COC(=O)CNS(=O)(=O)NC(=O)OC(C)(C)C | inactive
COC(=O)CNS(=O)(=O)NCc1ccccc1 | inactive

test system: Mus musculus; assay: Toxicity in albino mouse at 30 mg/kg, ip after 0.5 hrs by rotarod test; assay type: organism-based; design: dose 30 mg/kg, route intraperitoneal; conditions: in vivo
Summary of the method: (§2)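 Neurotoxicity was screened by the standardized rotarod test in the ADD phase I protocol. Adult male albino mice (18–23 g) received compound ip in 30% PEG 400 and 10% water at 0.01 mL/g. Animals were tested 0.5 and 4 h post-dose. Result scored as toxic/tested animals.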

Compound | Activity
COC(=O)CNS(=O)(=O)N(Cc1ccccc1)C(=O)OC(C)(C)C | Non-toxic
COC(=O)CCNS(=O)(=O)NCc1ccccc1 | Non-toxic
COC(=O)[C@H](C)NS(=O)(=O)N[C@@H](C)C(=O)OC | Non-toxic
COC(=O)CCNS(=O)(=O)NCCC(=O)OC | Non-toxic
COC(=O)CNS(=O)(=O)NC(=O)OC(C)(C)C | Non-toxic
COC(=O)CNS(=O)(=O)NCc1ccccc1 | Non-toxic

test system: Mus musculus; assay: Toxicity in albino mouse at 100 mg/kg, ip after 0.5 hrs by rotarod test; assay type: organism-based; design: dose 100 mg/kg, route intraperitoneal; conditions: in vivo; summary of the method: as §2

Compound | Activity
COC(=O)CNS(=O)(=O)N(Cc1ccccc1)C(=O)OC(C)(C)C | Non-toxic
COC(=O)CCNS(=O)(=O)NCc1ccccc1 | Non-toxic
COC(=O)[C@H](C)NS(=O)(=O)N[C@@H](C)C(=O)OC | Non-toxic
COC(=O)CCNS(=O)(=O)NCCC(=O)OC | Non-toxic
COC(=O)CNS(=O)(=O)NC(=O)OC(C)(C)C | Non-toxic
COC(=O)CNS(=O)(=O)NCc1ccccc1 | Non-toxic

test system: Mus musculus; assay: Toxicity in albino mouse at 300 mg/kg, ip after 0.5 hrs by rotarod test; assay type: organism-based; design: dose 300 mg/kg, route intraperitoneal; conditions: in vivo; summary of the method: as §2

Compound | Activity
COC(=O)CNS(=O)(=O)N(Cc1ccccc1)C(=O)OC(C)(C)C | Non-toxic
COC(=O)CCNS(=O)(=O)NCc1ccccc1 | Non-toxic
COC(=O)[C@H](C)NS(=O)(=O)N[C@@H](C)C(=O)OC | Non-toxic
COC(=O)CCNS(=O)(=O)NCCC(=O)OC | Non-toxic
COC(=O)CNS(=O)(=O)NC(=O)OC(C)(C)C | Non-toxic
COC(=O)CNS(=O)(=O)NCc1ccccc1 | Non-toxic

test system: Mus musculus; assay: Toxicity in albino mouse at 30 mg/kg, ip after 4 hrs by rotarod test; assay type: organism-based; design: dose 30 mg/kg, route intraperitoneal; conditions: in vivo; summary of the method: as §2

Compound | Activity
COC(=O)CNS(=O)(=O)N(Cc1ccccc1)C(=O)OC(C)(C)C | Non-toxic
COC(=O)CCNS(=O)(=O)NCc1ccccc1 | Non-toxic
COC(=O)[C@H](C)NS(=O)(=O)N[C@@H](C)C(=O)OC | Non-toxic
COC(=O)CCNS(=O)(=O)NCCC(=O)OC | Non-toxic
COC(=O)CNS(=O)(=O)NC(=O)OC(C)(C)C | Non-toxic
COC(=O)CNS(=O)(=O)NCc1ccccc1 | Non-toxic

test system: Mus musculus; assay: Toxicity in albino mouse at 100 mg/kg, ip after 4 hrs by rotarod test; assay type: organism-based; design: dose 100 mg/kg, route intraperitoneal; conditions: in vivo; summary of the method: as §2

Compound | Activity
COC(=O)CNS(=O)(=O)N(Cc1ccccc1)C(=O)OC(C)(C)C | Non-toxic
COC(=O)CCNS(=O)(=O)NCc1ccccc1 | Non-toxic
COC(=O)[C@H](C)NS(=O)(=O)N[C@@H](C)C(=O)OC | Non-toxic
COC(=O)CCNS(=O)(=O)NCCC(=O)OC | Non-toxic
COC(=O)CNS(=O)(=O)NC(=O)OC(C)(C)C | Non-toxic
COC(=O)CNS(=O)(=O)NCc1ccccc1 | Non-toxic

test system: Mus musculus; assay: Toxicity in albino mouse at 300 mg/kg, ip after 4 hrs by rotarod test; assay type: organism-based; design: dose 300 mg/kg, route intraperitoneal; conditions: in vivo; summary of the method: as §2

Compound | Activity
COC(=O)CNS(=O)(=O)N(Cc1ccccc1)C(=O)OC(C)(C)C | Non-toxic
COC(=O)CCNS(=O)(=O)NCc1ccccc1 | Non-toxic
COC(=O)[C@H](C)NS(=O)(=O)N[C@@H](C)C(=O)OC | Non-toxic
COC(=O)CCNS(=O)(=O)NCCC(=O)OC | Non-toxic
COC(=O)CNS(=O)(=O)NC(=O)OC(C)(C)C | Non-toxic
COC(=O)CNS(=O)(=O)NCc1ccccc1 | Non-toxic
